{
  "source": "ChEMBL document CHEMBL3351313",
  "about": "“Discovery of (S)-2-cyclopentyl-N-((1-isopropylpyrrolidin2-yl)-9-methyl-1-oxo-2,9-dihydro-1H-pyrrido[3,4-b]indole-4-carboxamide (VU0453379): a novel, CNS penetrant glucagon-like peptide 1 receptor (GLP-1R) positive allosteric modulator (PAM)” (J Med Chem, 2014)",
  "key": {"Plasma [1]": {"system": "Plasma", "test": "Fraction unbound in human plasma", "format": "ADME, cell-free"}, "[2]": {"test": "Half life in rat at 1 mg/kg, iv and […], po", "format": "ADME, organism-based", "set-up": "dose 1 mg/kg, route oral", "details": "in vivo", "method_in_brief": "(§1)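 Male Sprague–Dawley rats were dosed IV at 1 mg/kg and PO at […]. Plasma pharmacokinetic parameters were derived from these doses.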"}, "[3]": {"target": "T1, Glucagon-like peptide 1 receptor (Homo sapiens, UniProt P43220)", "T1 sequence (P43220 whole entry)": "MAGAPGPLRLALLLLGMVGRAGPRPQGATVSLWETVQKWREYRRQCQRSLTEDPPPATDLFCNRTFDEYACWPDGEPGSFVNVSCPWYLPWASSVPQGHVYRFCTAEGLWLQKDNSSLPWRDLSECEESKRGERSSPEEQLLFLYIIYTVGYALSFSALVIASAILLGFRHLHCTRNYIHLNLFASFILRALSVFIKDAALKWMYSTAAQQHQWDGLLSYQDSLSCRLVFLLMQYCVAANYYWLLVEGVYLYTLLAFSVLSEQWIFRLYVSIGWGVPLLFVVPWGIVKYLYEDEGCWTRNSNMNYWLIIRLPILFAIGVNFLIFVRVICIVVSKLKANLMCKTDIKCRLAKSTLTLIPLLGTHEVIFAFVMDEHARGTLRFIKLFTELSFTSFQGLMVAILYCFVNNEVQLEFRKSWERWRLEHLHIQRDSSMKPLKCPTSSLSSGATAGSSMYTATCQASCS", "test": "Positive allosteric modulation of human recombinant GLP1 receptor expressed in 9-3-H cells by calcium mobilization assay in presence of EC20 of GLP1 relative to control", "format": "functional, cell-based"}, "[4]": {"test": "Intrinsic clearance in human liver microsomes", "format": "ADME", "details": "read-out: CLH", "method_in_brief": "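Human liver microsome clearance was scaled to predicted hepatic clearance by the well-stirred model. The model used 20 g liver per kg body weight and 21 mL/kg hepatic blood flow.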"}, "[5]": {"target": "T1, Glucagon-like peptide 1 receptor", "test": "Positive allosteric modulation of human recombinant GLP1 receptor expressed in 9-3-H cells by calcium mobilization assay in presence of EC20 of liragulitide", "format": "functional, cell-based"}, "[6]": {"test": "Intrinsic clearance in rat liver microsomes", "format": "ADME", "details": "read-out: CLH"}, "[7]": {"target": "T1, Glucagon-like peptide 1 receptor", "test": "Positive allosteric modulation of human recombinant GLP1 receptor expressed in 9-3-H cells by calcium mobilization assay", "format": "functional, cell-based"}, "Cytochrome P450 1A2": {"target": "T2, Cytochrome P450 1A2 (Homo sapiens, UniProt P05177)", "T2 sequence (P05177 whole entry)": "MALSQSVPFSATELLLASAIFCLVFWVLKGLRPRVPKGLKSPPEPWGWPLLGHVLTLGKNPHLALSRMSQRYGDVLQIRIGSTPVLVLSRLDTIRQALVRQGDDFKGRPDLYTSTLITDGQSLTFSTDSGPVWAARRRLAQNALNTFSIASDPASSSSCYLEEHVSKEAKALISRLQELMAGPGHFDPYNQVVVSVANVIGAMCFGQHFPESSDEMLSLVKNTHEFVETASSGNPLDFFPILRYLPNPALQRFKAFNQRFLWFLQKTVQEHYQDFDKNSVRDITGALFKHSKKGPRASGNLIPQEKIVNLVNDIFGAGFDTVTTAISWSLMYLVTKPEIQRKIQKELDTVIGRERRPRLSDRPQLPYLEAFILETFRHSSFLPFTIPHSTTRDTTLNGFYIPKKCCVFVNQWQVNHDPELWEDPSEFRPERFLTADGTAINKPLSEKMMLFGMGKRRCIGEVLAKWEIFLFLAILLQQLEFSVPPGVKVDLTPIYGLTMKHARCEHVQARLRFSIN", "test": "Inhibition of CYP1A2 (unknown origin)", "format": "ADME", "method_in_brief": "(§2)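 An in vitro cassette P450 inhibition assay was run in microsomes, with 1A2, 2C9, 2D6 and 3A4 tested together. IC50 values are reported in μM.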"}, "[8]": {"target": "T1, Glucagon-like peptide 1 receptor", "test": "Positive allosteric modulation of human recombinant GLP1 receptor expressed in 9-3-H cells by calcium mobilization assay in presence of EC20 of exenatide", "format": "functional, cell-based"}, "[9]": {"target": "T1, Glucagon-like peptide 1 receptor", "test": "Positive allosteric modulation of human recombinant GLP1 receptor expressed in 9-3-H cells by calcium mobilization assay in presence of EC20 of GLP1", "format": "functional, cell-based"}, "[10]": {"target": "T1, Glucagon-like peptide 1 receptor", "test": "Positive allosteric modulation of human recombinant GLP1 receptor expressed in 9-3-H cells assessed as fold change at 30 uM by calcium mobilization assay […] relative to control", "format": "functional, cell-based"}, "Plasma [11]": {"system": "Plasma", "test": "Fraction unbound in rat plasma", "format": "ADME, cell-free"}, "[12]": {"target": "T1, Glucagon-like peptide 1 receptor", "test": "Positive allosteric modulation of human recombinant GLP1 receptor expressed in 9-3-H cells by calcium mobilization assay in presence of EC20 of liragulitide relative to control", "format": "functional, cell-based"}, "[13]": {"target": "T1, Glucagon-like peptide 1 receptor", "test": "Positive allosteric modulation of human recombinant GLP1 receptor expressed in 9-3-H cells by calcium mobilization assay relative to control", "format": "functional, cell-based"}, "Cytochrome P450 2C9": {"target": "Cytochrome P450 2C9 (Homo sapiens, UniProt P11712)", "sequence (P11712 whole entry)": "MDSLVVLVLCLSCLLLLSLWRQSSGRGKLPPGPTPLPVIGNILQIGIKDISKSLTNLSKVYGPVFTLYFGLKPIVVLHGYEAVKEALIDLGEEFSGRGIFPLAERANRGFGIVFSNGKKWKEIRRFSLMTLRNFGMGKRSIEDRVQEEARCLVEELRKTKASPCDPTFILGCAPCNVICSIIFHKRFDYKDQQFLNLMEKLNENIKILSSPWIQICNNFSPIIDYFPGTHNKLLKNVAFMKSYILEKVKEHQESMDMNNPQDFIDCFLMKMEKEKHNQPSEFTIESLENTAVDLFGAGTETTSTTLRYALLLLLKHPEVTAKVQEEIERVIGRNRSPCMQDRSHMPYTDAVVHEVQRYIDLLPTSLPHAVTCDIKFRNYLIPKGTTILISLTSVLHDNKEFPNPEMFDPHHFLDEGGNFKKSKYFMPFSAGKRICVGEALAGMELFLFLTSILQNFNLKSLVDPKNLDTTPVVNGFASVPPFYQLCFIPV", "test": "Inhibition of CYP2C9 (unknown origin)", "format": "ADME", "method_in_brief": "as §2"}, "Rattus norvegicus": {"system": "Rattus norvegicus", "test": "Volume of distribution at steady state in rat at 1 mg/kg, iv and […], po", "format": "ADME, organism-based", "set-up": "dose 1 mg/kg, route oral", "details": "in vivo", "method_in_brief": "as §1"}, "[14]": {"target": "T1, Glucagon-like peptide 1 receptor", "test": "Positive allosteric modulation of human recombinant GLP1 receptor expressed in 9-3-H cells by calcium mobilization assay in presence of EC20 of exenatide relative to control", "format": "functional, cell-based"}, "Brain": {"system": "Brain", "test": "Fraction unbound in rat brain homogenate", "format": "ADME, tissue-based"}, "Nucleic Acid": {"system": "Nucleic Acid", "test": "Ratio of drug level in brain to plasma at 10 mg/kg, ip", "format": "ADME, organism-based", "set-up": "dose 10 mg/kg, route intraperitoneal", "details": "rat", "method_in_brief": "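Rats were dosed IP at 10 mg/kg. Plasma and brain levels were measured at 0.5 h, and the brain:plasma ratio was given as Kp and as Kp,uu, using unbound fractions.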"}, "Cytochrome P450 2D6": {"target": "Cytochrome P450 2D6 (Homo sapiens, UniProt P10635)", "sequence (P10635 whole entry)": "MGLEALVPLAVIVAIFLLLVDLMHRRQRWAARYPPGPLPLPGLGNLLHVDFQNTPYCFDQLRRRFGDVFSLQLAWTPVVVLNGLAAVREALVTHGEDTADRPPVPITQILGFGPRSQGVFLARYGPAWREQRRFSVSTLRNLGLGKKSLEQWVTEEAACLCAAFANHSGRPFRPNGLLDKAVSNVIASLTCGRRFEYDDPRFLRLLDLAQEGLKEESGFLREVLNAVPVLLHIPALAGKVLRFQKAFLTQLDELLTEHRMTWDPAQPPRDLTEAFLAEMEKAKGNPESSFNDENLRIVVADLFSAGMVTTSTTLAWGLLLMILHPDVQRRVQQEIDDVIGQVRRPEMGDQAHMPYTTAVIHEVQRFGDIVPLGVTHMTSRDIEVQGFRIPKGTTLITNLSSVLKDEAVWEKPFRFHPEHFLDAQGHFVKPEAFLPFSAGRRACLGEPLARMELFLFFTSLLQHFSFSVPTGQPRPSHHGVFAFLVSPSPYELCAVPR", "test": "Inhibition of CYP2D6 (unknown origin)", "format": "ADME", "method_in_brief": "as §2"}, "Cytochrome P450 3A4": {"target": "Cytochrome P450 3A4 (Homo sapiens, UniProt P08684)", "sequence (P08684 whole entry)": "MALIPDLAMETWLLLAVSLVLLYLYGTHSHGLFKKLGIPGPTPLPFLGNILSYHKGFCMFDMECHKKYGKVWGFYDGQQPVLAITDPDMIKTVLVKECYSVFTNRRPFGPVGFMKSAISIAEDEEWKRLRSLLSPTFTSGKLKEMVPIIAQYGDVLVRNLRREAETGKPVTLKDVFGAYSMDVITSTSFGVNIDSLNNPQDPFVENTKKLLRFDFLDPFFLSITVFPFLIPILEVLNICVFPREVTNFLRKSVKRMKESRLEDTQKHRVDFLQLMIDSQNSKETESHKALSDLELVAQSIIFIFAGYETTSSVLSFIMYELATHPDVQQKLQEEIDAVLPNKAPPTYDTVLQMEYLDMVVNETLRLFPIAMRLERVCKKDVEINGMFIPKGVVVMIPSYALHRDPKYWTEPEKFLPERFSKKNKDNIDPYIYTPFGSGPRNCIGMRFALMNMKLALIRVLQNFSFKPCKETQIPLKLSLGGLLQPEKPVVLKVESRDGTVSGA", "test": "Inhibition of CYP3A4 (unknown origin)"}, "[15]": {"target": "Glucagon receptor (Homo sapiens) (UniProt P47871)", "sequence (P47871 whole entry, looked up)": "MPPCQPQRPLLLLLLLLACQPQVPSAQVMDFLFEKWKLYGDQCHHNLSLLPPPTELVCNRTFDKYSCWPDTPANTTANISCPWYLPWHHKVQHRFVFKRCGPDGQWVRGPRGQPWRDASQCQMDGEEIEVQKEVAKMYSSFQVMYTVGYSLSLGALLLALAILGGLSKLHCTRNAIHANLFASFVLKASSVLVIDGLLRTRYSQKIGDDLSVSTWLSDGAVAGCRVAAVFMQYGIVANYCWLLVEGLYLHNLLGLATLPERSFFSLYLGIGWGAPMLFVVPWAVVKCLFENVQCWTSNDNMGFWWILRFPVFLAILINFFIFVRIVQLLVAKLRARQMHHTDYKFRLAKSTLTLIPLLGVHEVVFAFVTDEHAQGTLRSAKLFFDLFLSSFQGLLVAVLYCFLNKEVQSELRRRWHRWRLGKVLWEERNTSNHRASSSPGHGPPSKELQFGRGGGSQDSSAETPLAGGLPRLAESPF", "test": "Activity at glucagon receptor (unknown origin)"}, "[16]": {"target": "Melanocortin receptor 4 (Homo sapiens) (UniProt P32245)", "sequence (P32245 whole entry)": "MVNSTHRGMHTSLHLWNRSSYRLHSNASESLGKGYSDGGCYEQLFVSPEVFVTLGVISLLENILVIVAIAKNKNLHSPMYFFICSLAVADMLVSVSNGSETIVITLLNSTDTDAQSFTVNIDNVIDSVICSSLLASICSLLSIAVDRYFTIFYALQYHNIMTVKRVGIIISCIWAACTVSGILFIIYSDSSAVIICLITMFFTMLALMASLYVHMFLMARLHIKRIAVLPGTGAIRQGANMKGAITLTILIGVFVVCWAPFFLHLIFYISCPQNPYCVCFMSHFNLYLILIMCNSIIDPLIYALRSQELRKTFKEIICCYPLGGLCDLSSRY", "test": "Activity at melanocortin 4 receptor (unknown origin)"}},
  "note": "Active and inactive are the calls of the source. The rule behind the calls is not given here.",
  "data": [
    {"smiles": "CC(C)N1CCC[C@H]1CNC(=O)c1cn(C2CCCC2)c(=O)c2c1c1ccccc1n2C", "values": [
      {"measurement": "Fu", "setting": "Plasma [1]", "value": 0.146},
      {"measurement": "half-life", "setting": "[2]", "value": 58, "unit": "min"},
      {"measurement": "Emax", "setting": "[3]", "value": 59.2, "unit": "%"},
      {"measurement": "CLint scaled", "setting": "[4]", "value": 69.9, "unit": "mL/min/kg"},
      {"measurement": "EC50", "setting": "[5]", "value": 30, "unit": "µM"},
      {"measurement": "CLint scaled", "setting": "[6]", "value": 19.9, "unit": "mL/min/kg"},
      {"measurement": "EC50", "setting": "[7]; read-out: EC50", "value": 1.3, "unit": "µM"},
      {"measurement": "IC50", "setting": "Cytochrome P450 1A2", "value": "> 30", "unit": "µM"},
      {"measurement": "EC50", "setting": "[8]", "value": 8.4, "unit": "µM"},
      {"measurement": "EC50", "setting": "[9]", "value": 1.8, "unit": "µM"},
      {"measurement": "Emax", "setting": "[10]", "value": 20, "unit": "%"},
      {"measurement": "Fu", "setting": "Plasma [11]", "value": 0.158},
      {"measurement": "Emax", "setting": "[12]", "value": 59.2, "unit": "%"},
      {"measurement": "Emax", "setting": "[13]", "value": 59.2, "unit": "%"},
      {"measurement": "IC50", "setting": "Cytochrome P450 2C9", "value": "> 30", "unit": "µM"},
      {"measurement": "Vdss", "setting": "Rattus norvegicus", "value": 4, "unit": "L/kg"},
      {"measurement": "Emax", "setting": "[14]", "value": 71.5, "unit": "%"},
      {"measurement": "Fu", "setting": "Brain", "value": 0.015},
      {"measurement": "K(p,uu,brain)", "setting": "Nucleic Acid", "value": 0.27},
      {"measurement": "Kp", "setting": "Nucleic Acid", "value": 2.7}
    ]},
    {"smiles": "CCCCCCN1CCC[C@H]1CNC(=O)c1cn(C2CCCC2)c(=O)c2c1c1ccccc1n2C", "values": [
      {"measurement": "EC50", "setting": "[7]; read-out: EC50", "value": 10.3, "unit": "µM"},
      {"measurement": "Emax", "setting": "[13]", "value": 55.7, "unit": "%"}
    ]},
    {"smiles": "Cn1c2ccccc2c2c(C(=O)NC[C@@H]3CCCN3CCc3ccccc3)cn(C3CCCC3)c(=O)c21", "values": [
      {"measurement": "EC50", "setting": "[7]; read-out: EC50", "value": 14.1, "unit": "µM"},
      {"measurement": "EC50", "setting": "[7]; read-out: pEC50 (converted)", "value": 18.2, "unit": "µM"},
      {"measurement": "Emax", "setting": "[13]", "value": 68.5, "unit": "%"}
    ]},
    {"smiles": "CCCN1CCC[C@H]1CNC(=O)c1cn(C2CCCC2)c(=O)c2c1c1ccccc1n2C", "values": [
      {"measurement": "EC50", "setting": "[7]; read-out: EC50", "value": 6.5, "unit": "µM"},
      {"measurement": "Emax", "setting": "[13]", "value": 48.4, "unit": "%"}
    ]},
    {"smiles": "CCN1CCC[C@H]1CNC(=O)c1cn(C2CCCC2)c(=O)c2c1c1ccccc1n2C", "values": [
      {"measurement": "IC50", "setting": "Cytochrome P450 2D6", "value": "> 20", "unit": "µM"},
      {"measurement": "IC50", "setting": "Cytochrome P450 3A4", "value": 3.2, "unit": "µM"},
      {"measurement": "Fu", "setting": "Plasma [1]", "value": "> 10", "unit": "%"},
      {"measurement": "EC50", "setting": "[7]; read-out: EC50", "value": 2.4, "unit": "µM"},
      {"measurement": "EC50", "setting": "[7]; read-out: pEC50 (converted)", "value": 2.04, "unit": "µM"},
      {"measurement": "IC50", "setting": "Cytochrome P450 1A2", "value": "> 20", "unit": "µM"},
      {"measurement": "Fu", "setting": "Plasma [11]", "value": "> 10", "unit": "%"},
      {"measurement": "Emax", "setting": "[13]", "value": 53.4, "unit": "%"},
      {"measurement": "IC50", "setting": "Cytochrome P450 2C9", "value": "> 20", "unit": "µM"}
    ]},
    {"smiles": "COc1ccccc1CN1CCC[C@H]1CNC(=O)c1cn(C2CCCC2)c(=O)c2c1c1ccccc1n2C", "values": [
      {"measurement": "EC50", "setting": "[7]; read-out: EC50", "value": 12.1, "unit": "µM"},
      {"measurement": "Emax", "setting": "[13]", "value": 68.3, "unit": "%"}
    ]},
    {"smiles": "CCN1CCCC1CNC(=O)c1cn(C2CCCC2)c(=O)c2c1c1ccccc1n2C", "note": "(racemic)", "values": [
      {"measurement": "EC50", "setting": "[7]; read-out: EC50", "value": 4.1, "unit": "µM"},
      {"measurement": "Activity", "setting": "[15]", "value": "inactive"},
      {"measurement": "Activity", "setting": "[16]", "value": "inactive"},
      {"measurement": "Emax", "setting": "[13]", "value": 58.9, "unit": "%"}
    ]}
  ]
}
